{"source": "ChEMBL document CHEMBL1127574", "about": "“Design and synthesis of ellipticinium salts and 1,2-dihydroellipticines with high selectivities against human CNS cancers in vitro” (1994)", "format_in_all_cases": "functional", "key": {"SF-268 [1]": {"test_system": "SF-268", "assay": "Tested in vitro for cytotoxicity in SF-268 cell lines", "details": "Homo sapiens", "procedure,_shortened": "(§1)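 Compounds dissolved in DMSO, then diluted 500-fold into aqueous medium. The resulting aqueous solutions or suspensions were added to the cultured human tumour cell lines, and the cells were exposed for 48 h. Growth was read colorimetrically in one of two ways: a metabolic assay in which viable cells reduce a tetrazolium salt to a formazan dye, or a protein stain for total cellular protein.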"}, "Malme-3M [2]": {"test_system": "Malme-3M", "assay": "Tested in vitro for cytotoxicity in MALME-3M", "details": "Homo sapiens", "procedure,_shortened": "as §1"}, "SK-MEL-28": {"test_system": "SK-MEL-28", "assay": "Tested in vitro for cytotoxicity in SK-MEL-28 cell line of Melanoma", "details": "Homo sapiens, read-out: Log TGI (converted)", "procedure,_shortened": "as §1"}, "SF-268 [3]": {"test_system": "SF-268", "assay": "Tested in vitro for cytotoxicity in SF-268 cell line of CNS cancer", "details": "Homo sapiens, read-out: Log TGI (converted)", "procedure,_shortened": "as §1"}, "SNB-78": {"test_system": "SNB-78", "assay": "Tested in vitro for cytotoxicity in SNB-78 cell line of CNS Cancer", "details": "Homo sapiens, read-out: Log TGI (converted)", "procedure,_shortened": "(§2)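 Compounds dissolved in DMSO and diluted 500-fold into aqueous medium; aliquots of the resulting solutions or suspensions added to cultured human tumor cells for 48 h. Growth read colorimetrically, either by tetrazolium reduction to formazan by viable cells or by protein staining of total cellular protein.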"}, "NCI-H460": {"test_system": "NCI-H460", "assay": "Tested in vitro for cytotoxicity in NCI-H460 cell line of Non-Small Cell Lung Cancer", "details": "Homo sapiens, read-out: Log TGI (converted)", "procedure,_shortened": "as §1"}, "M19-MEL": {"test_system": "M19-MEL", "assay": "Tested in vitro for cytotoxicity in M19-MEL cell line of Melanoma", "details": "Homo sapiens, read-out: Log TGI (converted)", "procedure,_shortened": "as §1"}, "COLO 205 [4]": {"test_system": "COLO 205", "assay": "Tested in vitro for cytotoxicity in COLO 205 cell line of Colon Cancer", "details": "Homo sapiens, read-out: Log TGI (converted)", "procedure,_shortened": "as §1"}, "NCI-H226": {"test_system": "NCI-H226", "assay": "Tested in vitro for cytotoxicity in NCI-H226 cell line of Non-Small Cell Lung Cancer", "details": "Homo sapiens, read-out: Log TGI (converted)", "procedure,_shortened": "as §1"}, "SW-620": {"test_system": "SW-620", "assay": "Tested in vitro for cytotoxicity in SW-620 cell line of Colon Cancer", "details": "Homo sapiens, read-out: Log TGI (converted)", "procedure,_shortened": "as §2"}, "OVCAR-4": {"test_system": "OVCAR-4", "assay": "Tested in vitro for cytotoxicity in OVCAR-4 cell line of Ovarian Cancer", "details": "Homo sapiens, read-out: Log TGI (converted)", "procedure,_shortened": "as §1"}, "U-251": {"test_system": "U-251", "assay": "Tested in vitro for cytotoxicity in U251 cell line of CNS Cancer", "details": "Homo sapiens, read-out: Log TGI (converted)", "procedure,_shortened": "as §2"}, "HCC 2998": {"test_system": "HCC 2998", "assay": "Tested in vitro for cytotoxicity in HCC2998 cell line of Colon Cancer", "details": "Homo sapiens, read-out: Log TGI (converted)", "procedure,_shortened": "as §1"}, "LXFL 529": {"test_system": "LXFL 529", "assay": "Tested in vitro for cytotoxicity in LXFL-529 cell line of Non-Small Cell Lung Cancer", "details": "Homo sapiens, read-out: Log TGI (converted)", "procedure,_shortened": "as §1"}, "786-0": {"test_system": "786-0", "assay": "Tested in vitro for cytotoxicity in 786-0 cell line of Renal cancer", "details": "Homo sapiens, read-out: Log TGI (converted)", "procedure,_shortened": "as §1"}, "HOP-18": {"test_system": "HOP-18", "assay": "Tested in vitro for cytotoxicity in HOP-18 cell line of Non-Small Cell Lung Cancer", "details": "Homo sapiens, read-out: Log TGI (converted)", "procedure,_shortened": "as §1"}, "HCT-116": {"test_system": "HCT-116", "assay": "Tested in vitro for cytotoxicity in HCT116 cell line of Colon Cancer", "details": "Homo sapiens, read-out: Log TGI (converted)", "procedure,_shortened": "as §1"}, "ACHN": {"test_system": "ACHN", "assay": "Tested in vitro for cytotoxicity in ACHN cell line of Renal cancer", "details": "Homo sapiens, read-out: Log TGI (converted)", "procedure,_shortened": "as §1"}, "RPMI-8226": {"test_system": "RPMI-8226", "assay": "Tested in vitro for cytotoxicity in RPMI-8226 cell line of Leukemia", "details": "Homo sapiens, read-out: Log TGI (converted)", "procedure,_shortened": "as §1"}, "RXF 631": {"test_system": "RXF 631", "assay": "Tested in vitro for cytotoxicity in RXF-631 cell line of Renal cancer", "details": "Homo sapiens, read-out: Log TGI (converted)", "procedure,_shortened": "as §1"}, "LOX IMVI": {"test_system": "LOX IMVI", "assay": "Tested in vitro for cytotoxicity in LOX IMVI cell line of Melanoma", "details": "Homo sapiens, read-out: Log TGI (converted)", "procedure,_shortened": "as §1"}, "OVCAR-5": {"test_system": "OVCAR-5", "assay": "Tested in vitro for cytotoxicity in OVCAR-5 cell line of Ovarian Cancer", "details": "Homo sapiens, read-out: Log TGI (converted)", "procedure,_shortened": "as §1"}, "Malme-3M [5]": {"test_system": "Malme-3M", "assay": "Tested in vitro for cytotoxicity in MALME-3M cell line of Melanoma", "details": "Homo sapiens, read-out: Log TGI (converted)", "procedure,_shortened": "as §1"}, "A498": {"test_system": "A498", "assay": "Tested in vitro for cytotoxicity in A498 cell line of Renal cancer", "details": "Homo sapiens, read-out: Log TGI (converted)", "procedure,_shortened": "as §1"}, "UO-31": {"test_system": "UO-31", "assay": "Tested in vitro for cytotoxicity in UO-31 cell line of Renal cancer", "details": "Homo sapiens, read-out: Log TGI (converted)", "procedure,_shortened": "as §2"}, "DLD-1": {"test_system": "DLD-1", "assay": "Tested in vitro for cytotoxicity in DLD-1 cell line of Colon Cancer", "details": "Homo sapiens, read-out: Log TGI (converted)", "procedure,_shortened": "as §1"}, "COLO 205 [6]": {"test_system": "COLO 205", "assay": "Tested in vitro for cytotoxicity in COLO 205 cell lines", "details": "Homo sapiens", "procedure,_shortened": "as §1"}, "TK-10": {"test_system": "TK-10", "assay": "Tested in vitro for cytotoxicity in TK-10 cell line of Renal cancer", "details": "Homo sapiens, read-out: Log TGI (converted)", "procedure,_shortened": "as §2"}, "DMS-114": {"test_system": "DMS-114", "assay": "Tested in vitro for cytotoxicity in DMS114 cell line of Small Cell Lung Cancer", "details": "Homo sapiens, read-out: Log TGI (converted)", "procedure,_shortened": "as §1"}, "NCI-H522": {"test_system": "NCI-H522", "assay": "Tested in vitro for cytotoxicity in NCI-H522 cell line of Non-Small Cell Lung Cancer", "details": "Homo sapiens, read-out: Log TGI (converted)", "procedure,_shortened": "as §1"}, "A549": {"test_system": "A549", "assay": "Tested in vitro for cytotoxicity in A549/ATCC cell lines", "details": "Homo sapiens", "procedure,_shortened": "as §1"}}, "data": [{"molecule": "COc1ccc2[nH]c3c(C)c4c(c(C)c3c2c1)CN(C)C=C4", "values": [{"measurement": "GI50", "setting": "SF-268 [1]", "result": 0.186, "unit": "µM"}, {"measurement": "GI50", "setting": "Malme-3M [2]", "result": 1.44, "unit": "µM"}, {"measurement": "TGI", "setting": "SK-MEL-28", "result": 12.6, "unit": "µM"}, {"measurement": "TGI", "setting": "SF-268 [3]", "result": 0.631, "unit": "µM"}, {"measurement": "TGI", "setting": "SNB-78", "result": 5.01, "unit": "µM"}, {"measurement": "TGI", "setting": "NCI-H460", "result": 10, "unit": "µM"}, {"measurement": "TGI", "setting": "M19-MEL", "result": 2.51, "unit": "µM"}, {"measurement": "TGI", "setting": "COLO 205 [4]", "result": 5.01, "unit": "µM"}, {"measurement": "TGI", "setting": "NCI-H226", "result": 0.794, "unit": "µM"}, {"measurement": "TGI", "setting": "SW-620", "result": 15.8, "unit": "µM"}, {"measurement": "TGI", "setting": "OVCAR-4", "result": 25.1, "unit": "µM"}, {"measurement": "TGI", "setting": "U-251", "result": 1, "unit": "µM"}, {"measurement": "TGI", "setting": "HCC 2998", "result": 12.6, "unit": "µM"}, {"measurement": "TGI", "setting": "LXFL 529", "result": 5.01, "unit": "µM"}, {"measurement": "TGI", "setting": "786-0", "result": 12.6, "unit": "µM"}, {"measurement": "TGI", "setting": "HOP-18", "result": 39.8, "unit": "µM"}, {"measurement": "TGI", "setting": "HCT-116", "result": 15.8, "unit": "µM"}, {"measurement": "TGI", "setting": "ACHN", "result": 63.1, "unit": "µM"}, {"measurement": "TGI", "setting": "RPMI-8226", "result": "> 100", "unit": "µM"}, {"measurement": "TGI", "setting": "RXF 631", "result": 25.1, "unit": "µM"}, {"measurement": "TGI", "setting": "LOX IMVI", "result": 25.1, "unit": "µM"}, {"measurement": "TGI", "setting": "OVCAR-5", "result": 31.6, "unit": "µM"}, {"measurement": "TGI", "setting": "Malme-3M [5]", "result": 5.01, "unit": "µM"}, {"measurement": "TGI", "setting": "A498", "result": 63.1, "unit": "µM"}, {"measurement": "TGI", "setting": "UO-31", "result": "> 100", "unit": "µM"}, {"measurement": "TGI", "setting": "DLD-1", "result": 20, "unit": "µM"}, {"measurement": "GI50", "setting": "COLO 205 [6]", "result": 1.32, "unit": "µM"}, {"measurement": "TGI", "setting": "TK-10", "result": 50.1, "unit": "µM"}, {"measurement": "TGI", "setting": "DMS-114", "result": 2.51, "unit": "µM"}, {"measurement": "TGI", "setting": "NCI-H522", "result": 5.01, "unit": "µM"}, {"measurement": "GI50", "setting": "A549", "result": 0.993, "unit": "µM"}]}]}
